# Screens: PubChem, several laboratories
# An excerpt weighted towards active compounds, which were near 6.5% of everything screened.
# PostGolgi ctrl: growth of the yeast control strain, post-Golgi counter-screen | efflux-deficient yeast background strain, growth absorbance A615, 16 h | inhibition, % at 10 µM | hit rate 5% among 98,000
# PTK2B oligo ant: Pyk2 (human) oligomerization antagonism | Q14289 | Q293 cells, Pyk2 FERM NanoBiT luminescence; active compounds read low | z-score (the deposit names both 25 µM and 10 µM) | hit rate 0.83% among 99,000;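 active means Z-score of -3 or lower, scaled per plate to the spread of control and sample wells; inactive means z-score above -3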;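 further: negative z-score means lost luminescence so less FERM oligomerization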
# PostGolgi yeast: growth inhibition of a yeast mutant, post-Golgi transport screen. post-Golgi transport phenotypic cell assay. inhibition, % at 10 µM. hit rate 0.9% among 98,000;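 further: yeast cells grown in 1536-well plates; yeast grown about 18 h at 30C before absorbance read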
# Candida biofilm: kills Candida albicans biofilms. AID 834. inhibition, % at 6 µM. C. albicans biofilm + clotrimazole, Alamar Blue. hit rate 0.14% among 85,000;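 active means inhibition above 20%; inactive means inhibition below 20%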;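 further: preformed 24 hr biofilms exposed to compound for 48 hr; 0% = biofilm without compound and 100% = blank killed by clotrimazole plus chlorhexidine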
# Ecoli tolC: growth inhibitors of E. coli BW25113 tolC mutant; hit rate 2.2% among 65,000; growth inhibition, % at 10 µM (by protocol); OD615;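 active means growth inhibition at or above a cutoff equal to the mean over every tested compound plus 3 SD, cut at about 60% in these data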;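 further: growth measured after 20 h incubation at 37 °C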
#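 signal = optical density read at 615 nm | test system = E. coli ΔtolC::kan strain BW25113 | timing = 20 h compound exposure of bacteria at 37 °C | buffer or medium = LB medium plus 50 µg/mL kanamycin | compound dosing = 10 µM final, single dose | evaluation = % inhibition of E. coli growth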
# Ecoli WT expand: E. coli BW25113 growth inhibition, expanded screen; hit rate 0.15% among 98,000; OD600 absorbance; AID 710; growth inhibition, % at 100 µM;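 active means growth inhibition above about 50% at one test dose, limit read from the data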;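 further: growth measured after 20 h incubation at 37 °C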
# * = called active by the depositor; nt = not tested or not shown. Unless noted, no stated cut-off is given here; in the data, active means inhibition above about 30%; inactive means the rest.
SMILES,PostGolgi ctrl,PTK2B oligo ant,PostGolgi yeast,Candida biofilm,Ecoli tolC,Ecoli WT expand
O=C(CN(C(=O)Cn1nnc(-c2cccs2)n1)c1ccc2c(c1)OCCO2)NCc1ccccc1,6,-3*,-2,6,nt,-2
CCCC(C(=O)NC1CCCC1)N(C(=O)Cn1nnc(-c2ccc(C)o2)n1)c1ccccc1OC (stereo not drawn),9,-1.1,-3,11,35,-5
Cc1c(Nc2nc3ccccc3nc2N2CCN(c3ccccc3)CC2)c(=O)n(-c2ccccc2)n1C,34*,-2,2,1,11,-6
C=CCn1c(N)c(C(=O)Nc2ccc(C)c(C)c2)c2nc3ccccc3nc21,4,-4*,-27,1,nt,-15
O=Cc1cc2ccccc2nc1SCc1ccc(Cl)c(Cl)c1,38*,-1.5,-5,nt,nt,-10
COCCn1c(SCC(=O)Nc2cc(C)cc(C)c2)nnc1C(C)C,30*,0.13,-4,3,-6,-2
O=C(/C=C/c1ccc([N+](=O)[O-])cc1)NCC1CCCO1 (stereo not drawn),5,0.3,4,nt,nt,9
COCCn1c(=O)[nH]c2cc(C(=O)NCCN3CCN(c4cccc(Cl)c4)CC3)ccc2c1=O,-3,-0.2,-2,nt,1,-13
Cc1nn2c(N3CCOCC3)c3c(nc2c1-c1ccccc1)CCCC3,79*,-1.4,1,5,7,1
COc1cc(/C=C2/CCC/C(=C\c3cc(O)c(OC)c(Cl)c3)C2=O)cc(Cl)c1O,22,-4.2*,2,nt,nt,-10
Cc1cccc(C)c1OCC(=O)Nc1oc(-c2ccccc2)c(-c2ccccc2)c1C#N,nt,-3.5*,nt,7,nt,nt
Cc1ccc2nc(N3C(=O)C(O)=C(C(=O)c4cc5ccccc5o4)C3c3cccs3)sc2c1 (stereo not drawn),6,0.11,-7,nt,nt,-15
Cc1cc(-c2nnc(SCC(=O)Nc3ccccc3C(F)(F)F)o2)c(C)n1-c1ccccc1,12,0.26,-1,-1,nt,-1
COc1ccc(OC)c(C(c2nnnn2Cc2ccccc2)N2CCN(C)CC2)c1 (stereo not drawn),36*,0.12,6,3,-15,-5
O=C1NC(c2ccccc2)=C(c2nc3ccccc3s2)C(c2ccc(F)cc2)N1 (stereo not drawn),41*,-3.2*,0,6,nt,-3
Cc1ccccc1-c1nc(CS(=O)(=O)CC(=O)Nc2cc(F)ccc2F)c(C)o1,92*,nt,-7,16,7,-15
COc1ccc(S(=O)(=O)N(C)CC(=O)Nc2ccc3c(c2)OCO3)cc1,-2,0.24,-7,2,nt,-7
Cc1nc(N)sc1-c1csc(Nc2ccccn2)n1,0,1.6,-2,5,-6,13
CCN1/C(=C/c2ccc3ccccc3[n+]2CC)C=Cc2ccccc21,66*,-1.8,-1,-1,nt,57*
O=C(CSc1nnc(CNc2ccc(F)cc2)n1Cc1ccccc1)NCc1ccccc1,nt,0.07,nt,4,nt,nt
O=C(NCCN1CCN(Cc2ccccc2Cl)CC1)Nc1ccccc1,27,0.15,-18,-5,nt,7
CCc1cc(=O)oc2cc(OCC(N)=O)c(Cl)cc12,5,-0.31,7,4,nt,5
CC(=NC1CC1)c1c(-c2ccccc2)[nH]n(-c2nc3ccccc3s2)c1=O,36*,-1.7,-4,nt,nt,-8
Cc1nc2c(C(=O)NCc3ccc4c(c3)OCO4)cnn2c(C)c1Cc1ccc(F)cc1Cl,42*,0.29,-2,10,nt,-9
CCOC(=O)c1ccc(NC2=CC(=O)C(=O)c3ccccc32)cc1,12,-4.3*,15,10,nt,8
SMILES,PostGolgi ctrl,PTK2B oligo ant,PostGolgi yeast,Candida biofilm,Ecoli tolC,Ecoli WT expand
Cc1cc(C)nc(N2CCCC(C(=O)Nc3nnc(C(C)C)s3)C2)n1 (stereo not drawn),nt,nt,nt,7,nt,nt
O=C1CCSc2ccc(Cl)cc2N1Cc1cccc(Cl)c1,41*,-0.97,-13,nt,nt,8
Cc1ccc(-c2[nH]c3ccccc3c2C(C[N+](=O)[O-])c2ccco2)cc1 (stereo not drawn),30*,-2,3,4,nt,-8
CCOC(=O)N1CCC(NC(=O)C2CCN(S(=O)(=O)N3CCCC3)CC2)CC1,4,0.97,-9,-6,-16,1
CC1(C)CC2CC(C)(CN2C(=O)COc2cccc3ccccc23)C1 (stereo not drawn),46*,-1.3,-7,5,nt,-15
Cc1cccc(C)c1NC(=O)c1ccc(-c2ccc(Cl)cc2Cl)o1,46*,-1.4,-6,-4,nt,-4
CC(C)Sc1nc(N)nc(-c2cccs2)c1C#N,80*,-3,13,nt,nt,-3
COc1ccc(N2CCN(CC(=O)Nc3ccc(-n4cnnn4)cc3)CC2)cc1,8,0.21,-2,nt,-12,-21
Cc1ccc(-c2cc(=O)[nH]c3ccccc23)cc1,nt,-0.67,nt,4,nt,nt
C=C(C)c1cccc(C(C)(C)NC(=O)N(Cc2ccccc2)Cc2ccco2)c1,0,-1.8,-10,0,nt,-3
O=C(Cc1ccc(Br)cc1)N1CCN(c2ccccc2)CC1,0,0.44,7,2,22,4
CN(C(=O)/C(N=Nc1cccc(C(F)(F)F)c1)=C(\O)C(F)(F)F)c1ccccc1,38*,-0.55,4,nt,nt,7
O=C(c1ccco1)N1CCN(C(=O)c2ccc(COc3ccc4c(c3)CCC4)o2)CC1,10,-0.5,5,3,nt,-5
Brc1cc(Br)c2ncnc(N3CCCCC3)c2c1,17,-0.87,20,5,100*,11
Cc1ccc(C)c(OCC(=O)Nc2nc3ccc([N+](=O)[O-])cc3s2)c1C,34*,-0.79,6,nt,nt,-23
CCOC(=O)c1ccc2c(c1)N(Cc1ccccc1C)C(=O)c1ccccc1S2=O (stereo not drawn),31*,-0.85,2,8,14,-9
CCn1cnc2c1c(=O)n(Cc1nnc3n1-c1ccccc1SC3)c(=O)n2Cc1ccccc1,0,-0.84,2,4,4,6
CC(C)CC(=O)N1CCN(Cc2ccc3c(c2)OCO3)CC1,-4,-0.3,-2,7,nt,6
Cc1ccc(N2C(=O)CSC23C(=O)Nc2ccccc23)cc1 (stereo not drawn),0,-0.51,3,8,15,6
Cc1nnc(NC(=O)CCC(=O)N2CCN(CCc3ccccc3)CC2)s1,nt,nt,nt,-1,-10,nt
N=c1n(CCN2CCCCC2)c2ccccc2n1CC(O)c1ccc(Cl)c(Cl)c1 (stereo not drawn),-9,0.83,-8,nt,nt,98*
CCNC(=S)N/N=C1\C(=O)c2cccc3cccc1c23,9,-0.43,1,nt,nt,-1
CCOC(=O)N1CCC(NC(=O)c2cnc3n(c2=O)CCS3)CC1,nt,nt,nt,1,-6,nt
COC(=O)Cc1cc(=O)n2[nH]c(C(F)(F)F)nc2n1,6,-0.26,3,2,nt,-2
Cn1ncc(C#N)c1NC(=O)c1cc(-c2ccccc2Cl)on1,30*,-0.78,-5,4,nt,-9
CCCC1=C(C(=O)OCC)C(c2cc(Cl)cc(OC)c2OCc2ccccc2)NC(=O)N1 (stereo not drawn),16,-2.7,2,11,nt,-9
CCN1CCN(Cc2ccccc2NC(=O)Nc2ccc(C)cc2)CC1,35*,0.22,-3,4,-6,7
